This is an account of results in ChEMBL document CHEMBL1138411, “Design, synthesis, and biological evaluation of 1,3-dioxoisoindoline-5-carboxamide derivatives as T-type calcium channel blockers” (Bioorg Med Chem Lett, 2007).

Broadly, the IC50 is the concentration that gives 50% inhibition. As a reminder, the CC50 is the concentration giving 50% cytotoxicity.

Data set [1] addresses Voltage-dependent T-type calcium channel subunit alpha-1G (Homo sapiens, UniProt O43497). Put plainly: Inhibition of T-type calcium channel Cav3.1 expressed in HEK293 cells co-expressing alpha1G subunit and Kir2.1 potassium channel by patch-clamp assay. Format: cell-based. In outline:
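Cells were HEK293 stably co-expressing Cav3.1 (α1G) and Kir2.1. Single-cell patch-clamp recording measured % inhibition of Ca2+ current at set compound concentrations, giving IC50 values. This was a secondary screen of compounds selected from a primary FDSS6000 fluorescence high-throughput assay.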
(Patch clamp records ionic current or voltage across a cell membrane.)

The nature of data set [2]: Inhibition of N-type calcium channel activity. Further details: species or system Homo sapiens.
For another data set, the species on record is Homo sapiens. Put plainly: Selectivity index, ratio of IC50 for N-type calcium channel to IC50 for T-type calcium channel Cav3.1.
Data set [3] can be described thus: Cytotoxicity against HEK293 cells by MTT assay. Type of data set: cell-based. The note with it: human. In outline:
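MTT viability read-out. Negative control was 0.1% DMSO and positive control was H2O2.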

Chain of Voltage-dependent T-type calcium channel subunit alpha-1G (O43497 whole entry): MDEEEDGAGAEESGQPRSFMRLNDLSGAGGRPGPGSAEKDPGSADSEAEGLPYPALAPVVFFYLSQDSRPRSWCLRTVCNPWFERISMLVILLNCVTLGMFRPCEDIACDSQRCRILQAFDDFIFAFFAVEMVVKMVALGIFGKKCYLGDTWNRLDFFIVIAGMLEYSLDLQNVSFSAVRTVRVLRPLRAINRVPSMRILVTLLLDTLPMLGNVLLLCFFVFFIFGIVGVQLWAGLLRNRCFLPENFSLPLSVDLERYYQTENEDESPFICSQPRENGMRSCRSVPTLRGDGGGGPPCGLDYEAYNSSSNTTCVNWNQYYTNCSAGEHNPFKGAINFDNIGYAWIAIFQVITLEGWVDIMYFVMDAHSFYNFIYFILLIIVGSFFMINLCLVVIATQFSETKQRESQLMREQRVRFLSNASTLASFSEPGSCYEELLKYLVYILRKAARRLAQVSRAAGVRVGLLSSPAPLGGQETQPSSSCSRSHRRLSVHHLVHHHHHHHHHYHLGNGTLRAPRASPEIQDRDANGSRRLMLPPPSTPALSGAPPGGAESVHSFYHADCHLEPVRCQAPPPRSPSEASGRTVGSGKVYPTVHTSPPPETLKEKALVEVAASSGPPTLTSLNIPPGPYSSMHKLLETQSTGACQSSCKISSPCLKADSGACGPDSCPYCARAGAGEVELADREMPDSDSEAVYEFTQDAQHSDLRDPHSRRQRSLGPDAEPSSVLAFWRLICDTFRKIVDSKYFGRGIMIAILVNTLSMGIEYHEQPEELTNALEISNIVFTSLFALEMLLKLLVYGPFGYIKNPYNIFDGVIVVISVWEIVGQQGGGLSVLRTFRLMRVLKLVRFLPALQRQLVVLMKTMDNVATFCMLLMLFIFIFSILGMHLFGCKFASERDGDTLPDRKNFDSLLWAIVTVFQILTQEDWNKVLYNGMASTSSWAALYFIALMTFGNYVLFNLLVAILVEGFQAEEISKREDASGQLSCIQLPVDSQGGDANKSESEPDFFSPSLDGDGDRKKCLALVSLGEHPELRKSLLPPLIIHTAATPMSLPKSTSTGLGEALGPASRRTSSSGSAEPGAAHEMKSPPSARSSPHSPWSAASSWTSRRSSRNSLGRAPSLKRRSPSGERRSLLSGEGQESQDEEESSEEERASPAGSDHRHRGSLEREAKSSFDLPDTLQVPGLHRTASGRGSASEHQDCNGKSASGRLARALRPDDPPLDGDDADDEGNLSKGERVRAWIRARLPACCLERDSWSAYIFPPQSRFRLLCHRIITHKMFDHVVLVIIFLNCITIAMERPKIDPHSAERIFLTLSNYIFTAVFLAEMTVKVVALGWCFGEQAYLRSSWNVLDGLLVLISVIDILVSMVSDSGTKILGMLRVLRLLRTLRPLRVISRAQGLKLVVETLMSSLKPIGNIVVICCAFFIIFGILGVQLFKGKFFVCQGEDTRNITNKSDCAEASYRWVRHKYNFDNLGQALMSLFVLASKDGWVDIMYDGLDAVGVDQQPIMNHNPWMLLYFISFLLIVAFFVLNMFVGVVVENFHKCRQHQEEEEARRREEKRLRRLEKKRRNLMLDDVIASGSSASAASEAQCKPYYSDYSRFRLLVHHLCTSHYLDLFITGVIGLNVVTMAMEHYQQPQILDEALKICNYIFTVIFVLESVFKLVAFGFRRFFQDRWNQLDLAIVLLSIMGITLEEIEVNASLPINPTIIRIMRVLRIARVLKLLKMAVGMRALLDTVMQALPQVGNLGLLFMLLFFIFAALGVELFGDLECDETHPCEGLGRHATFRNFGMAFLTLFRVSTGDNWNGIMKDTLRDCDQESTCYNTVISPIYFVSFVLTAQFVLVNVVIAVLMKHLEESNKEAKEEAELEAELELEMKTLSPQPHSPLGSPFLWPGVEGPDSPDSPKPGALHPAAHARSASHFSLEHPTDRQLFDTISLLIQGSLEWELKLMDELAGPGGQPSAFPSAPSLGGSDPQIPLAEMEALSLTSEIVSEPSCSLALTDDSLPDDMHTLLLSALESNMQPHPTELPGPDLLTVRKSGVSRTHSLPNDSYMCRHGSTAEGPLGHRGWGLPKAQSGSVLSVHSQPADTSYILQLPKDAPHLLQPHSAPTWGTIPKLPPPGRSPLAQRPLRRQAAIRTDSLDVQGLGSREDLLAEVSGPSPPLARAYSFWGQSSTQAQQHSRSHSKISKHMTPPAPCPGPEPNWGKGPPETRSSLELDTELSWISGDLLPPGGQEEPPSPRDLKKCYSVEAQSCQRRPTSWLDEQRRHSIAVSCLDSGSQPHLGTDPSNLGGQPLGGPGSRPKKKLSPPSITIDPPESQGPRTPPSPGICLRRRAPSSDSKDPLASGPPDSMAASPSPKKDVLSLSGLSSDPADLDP

`COc1cccc(CN2C(=O)c3ccc(C(=O)NCCN4CCCCC4)cc3C2=O)c1`: the IC50 in data set [1] is 14.1 µM.

Regarding `Cc1ccc(CN2C(=O)c3ccc(C(=O)NCCCN4CCCCC4C)cc3C2=O)cc1` (stereo unspecified), the IC50 in data set [1] stood at 3.53 µM.

On to `O=C(NCCN1CCCCC1)c1ccc2c(c1)C(=O)N(Cc1cccc(Cl)c1)C2=O`, for which, in data set [1], the IC50 turned out to be 4.09 µM.

`O=C(NCCN1CCCCC1)c1ccc2c(c1)C(=O)N(Cc1ccccc1Cl)C2=O`: the IC50 in data set [1] stood at 5.82 µM.

As for `COc1ccc(CN2C(=O)c3ccc(C(=O)NCCN4CCCCC4)cc3C2=O)cc1`, in data set [1], the 50% inhibitory concentration (IC50) was found to be 5.25 µM.

As for `O=C(NCCN1CCCCC1)c1ccc2c(c1)C(=O)N(Cc1ccc(F)cc1)C2=O`, the IC50 in data set [1] worked out at 8.88 µM.

As for `O=C(NCCN1CCCCC1)c1ccc2c(c1)C(=O)N(Cc1ccc(Cl)cc1)C2=O`, the IC50 in data set [2] worked out at 33.4 µM. In the data set filed under Homo sapiens, the Ratio IC50 came to 35. Moreover, in data set [3], the CC50 was greater than 100 µM.

As to `O=C(NCCN1CCCCC1)c1ccc2c(c1)C(=O)N(Cc1ccccc1)C2=O`, in data set [1], the 50% inhibitory concentration (IC50) was determined as 22.8 µM.

For the compound `O=C(NCCN1CCCCC1)c1ccc2c(c1)C(=O)N(Cc1ccccc1F)C2=O`, the IC50 in data set [1] turned out to be 14.9 µM.

Regarding `Cc1ccc(CN2C(=O)c3ccc(C(=O)NCCN4CCCCC4)cc3C2=O)cc1`, the IC50 in data set [1] was 5.82 µM.

As to `O=C(NCCCN1CCCC1)c1ccc2c(c1)C(=O)N(Cc1ccc(Cl)cc1)C2=O`, the IC50 in data set [1] is 1.62 µM.

Turning to `CC1CCCCN1CCCNC(=O)c1ccc2c(c1)C(=O)N(Cc1ccc(Cl)cc1)C2=O` (stereo unspecified), the IC50 in data set [2] worked out at 54.7 µM. Also, the Ratio IC50 in the data set listed under Homo sapiens was 59. In data set [3], this compound registered a CC50 greater than 100 µM.
